Source: ChEMBL document CHEMBL3244243, “Mitomycin antibiotics. Synthesis and activity of 1,2-disubstituted mitosenes” (J Med Chem, 1977)
Calls of active or inactive are those of the source. The rule behind the calls is not given here.

Legend:
[1] = Induction of lambda-bacteriophage expression in Escherichia coli assessed as induction of plaques at 0.0125 ug/ml relative to control; assay type: functional, Enterobacteria phage lambda
Escherichia coli [2] = test: Antibacterial activity against Escherichia coli B A9885 assessed as zone of inhibition by disk-plate assay; assay type: functional
P388 [3] = test: Antitumor activity against mouse P388 cells allografted CDF mouse assessed as increase in maximum survival time at 12.8 mg/kg treated on days 1 and 5 following tumor implantation relative to saline treated control; assay type: functional, organism-based; parameters: dose 12.8 mg/kg
Outline: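 CDF male mice inoculated intraperitoneally with 10⁶ P388 ascites leukemia cells. Compound given at 12.8 mg/kg on days 1 and 5 after tumor inoculum. Six mice per compound group and ten mice in the saline control group. Read-out is percent increase in maximum survival time over the saline controls.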

[4] = system: Mycolicibacterium smegmatis; test: Antibacterial activity against Mycobacterium smegmatis 607 assessed as zone of inhibition by disk-plate assay; assay type: functional
Staphylococcus aureus [5] = test: Antibacterial activity against Staphylococcus aureus Smith P assessed as zone of inhibition by disk-plate assay; assay type: functional
Klebsiella pneumoniae = test: Antibacterial activity against Klebsiella pneumoniae assessed as zone of inhibition by disk-plate assay; assay type: functional
Staphylococcus aureus [6] = test: Antibacterial activity against Staphylococcus aureus 209P assessed as zone of inhibition by disk-plate assay; assay type: functional
[7] = (§1) Induction of lambda-bacteriophage expression in Escherichia coli assessed as induction of plaques at 0.8 ug/ml relative to control; assay type: functional, Enterobacteria phage lambda
Enterococcus faecalis = test: Antibacterial activity against Streptococcus faecalis P1377 assessed as zone of inhibition by disk-plate assay; assay type: functional
[8] = Induction of lambda-bacteriophage expression in Escherichia coli assessed as induction of plaques at 0.003 ug/ml relative to control; assay type: functional, Enterobacteria phage lambda
Bacillus subtilis = test: Antibacterial activity against Bacillus subtilis assessed as zone of inhibition by disk-plate assay; assay type: functional
Micrococcus luteus = test: Antibacterial activity against Sarcina lutea assessed as zone of inhibition by disk-plate assay; assay type: functional
[9] = (§2) Induction of lambda-bacteriophage expression in Escherichia coli assessed as induction of plaques at 0.05 ug/ml relative to control; assay type: functional, Enterobacteria phage lambda
Escherichia coli [10] = test: Antibacterial activity against Escherichia coli K-12 assessed as zone of inhibition by disk-plate assay; assay type: functional
[11] = (§3) Induction of lambda-bacteriophage expression in Escherichia coli assessed as induction of plaques at 0.2 ug/ml relative to control; assay type: functional, Enterobacteria phage lambda
[12] = Induction of lambda-bacteriophage expression in Escherichia coli assessed as induction of plaques at 3.1 ug/ml relative to control; assay type: functional, Enterobacteria phage lambda
Escherichia coli [13] = test: Toxicity in lambda-bacteriophage infected Escherichia coli at 3.1 ug/ml; assay type: organism-based; conditions: in vivo
Escherichia coli [14] = test: Toxicity in lambda-bacteriophage infected Escherichia coli at 0.8 ug/ml; assay type: organism-based; conditions: in vivo
P388 [15] = test: Antitumor activity against mouse P388 cells allografted CDF mouse assessed as increase in maximum survival time at 6.4 mg/kg treated on days 1 and 5 following tumor implantation relative to saline treated control; assay type: functional
Outline: (§4)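 Male CDF mice implanted intraperitoneally with 10⁶ P388 ascites leukemia cells; compound given on days 1 and 5 after tumor inoculum. Increase in maximum survival time calculated against saline-treated controls. Six mice per treated group, ten mice in the control group.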

Escherichia coli [16] = test: Toxicity in lambda-bacteriophage infected Escherichia coli at 0.0125 ug/ml; assay type: organism-based; conditions: in vivo
Escherichia coli [17] = test: Toxicity in lambda-bacteriophage infected Escherichia coli at 0.2 ug/ml; assay type: organism-based; conditions: in vivo
[18] = system: Enterobacteria phage lambda; test: as §1; assay type: functional
Escherichia coli [19] = test: Toxicity in lambda-bacteriophage infected Escherichia coli at 0.05 ug/ml; assay type: organism-based; conditions: in vivo
[20] = system: Enterobacteria phage lambda; test: as §2; assay type: functional
[21] = system: Enterobacteria phage lambda; test: as §3; assay type: functional
P388 [22] = test: Antitumor activity against mouse P388 cells allografted CDF mouse assessed as increase in maximum survival time at 3.2 mg/kg treated on days 1 and 5 following tumor implantation relative to saline treated control; assay type: functional; outline: as §4

SMILES	Ratio [1]	diameter of the inhibition zone (DIZ) (Escherichia coli [2]) [mm]	diameter of the inhibition zone (DIZ) [4] [mm]	diameter of the inhibition zone (DIZ) (Staphylococcus aureus [5]) [mm]	diameter of the inhibition zone (DIZ) (Klebsiella pneumoniae) [mm]	diameter of the inhibition zone (DIZ) (Staphylococcus aureus [6]) [mm]	Ratio [7]	diameter of the inhibition zone (DIZ) (Enterococcus faecalis) [mm]	Ratio [8]	diameter of the inhibition zone (DIZ) (Bacillus subtilis) [mm]	diameter of the inhibition zone (DIZ) (Micrococcus luteus) [mm]	diameter of the inhibition zone (DIZ) (Escherichia coli [10]) [mm]	Ratio [11]	Ratio [12]	Activity (Escherichia coli [14])	other results
CNC(=O)OCc1c2c(n3c1[C@H](NC(C)=O)[C@H](OC(C)=O)C3)C(=O)C(C)=C(OC)C2=O (relative stereo)	1.2	0	0	15	0	13	1.6	13	1.6	14	13	0	1.1			Activity (P388 [3]): inactive; Ratio [9]: 1.4
COC1=C(C)C(=O)c2c(c(COC(N)=O)c3n2C[C@@H](NC(C)=O)[C@H]3OC(C)=O)C1=O		0	0	5	0	5	1.1	0		0	9	0	0.8	1.6		
COC1=C(C)C(=O)c2c(c(COC(N)=O)c3n2C[C@@H](N)[C@H]3O)C1=O		2	4	11	0	9	4.1	6		8	9	0	1.4	16.7	Toxic	Activity (Escherichia coli [13]): Toxic
COC1=C(C)C(=O)c2c(c(COC(N)=O)c3n2CC[C@H]3OC(C)=O)C1=O		1	7	17	0	15	13.2	16		23	14	0	4.3	24.5		survival at 6.4 mg/kg (P388 [15]): 65%
COC1=C(C)C(=O)c2c(c(COC(N)=O)c3n2CC[C@H]3O)C1=O		0	0	17	0	17	2.9	17		19	14	0	1.3	6.9		
COC1=C(C)C(=O)C2=C(C1=O)[C@@H](COC(N)=O)[C@@]1(OC)[C@H]3N[C@H]3CN21 [MITOMYCIN A]	31.1	13	21	24	16	23		21	7.4	>22	>25	8			Toxic	Activity (Escherichia coli [16]): Toxic; Activity (Escherichia coli [17]): Toxic; Activity [18]: Active; Activity (Escherichia coli [19]): Toxic; Activity [20]: Active; Activity [21]: Active; survival at 3.2 mg/kg (P388 [22]): 80%
